This is an account of results in ChEMBL document CHEMBL1177746, “Labdanes and sucrose esters from Physalis sordida” (J Nat Prod, 2010).

The subject of experiment [1] is Mus musculus. Description: Antiinflammatory activity in NIH mouse assessed as inhibition of TPA-induced mouse ear edema measured per ear administered to right ear relative to untreated control. It counts as functional, organism-based. In short, it runs like this: (§1)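 Male NIH mice, groups of 5-8, anaesthetized with Sedaphorte. Right ear got TPA 2.5 μg in 10 μL EtOH, split across both faces; left ear got EtOH only. 10 min later, test compound at 0.1 to 1.0 μmol in 20 μL Me₂CO-CH₂Cl₂ (1:1) was applied to the right ear; controls got vehicle only. Sacrificed at 4 h; a 7 mm plug was taken from each ear.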

Experiment [2] deals with Mus musculus. Description: Antiinflammatory activity in NIH mouse assessed as inhibition of TPA-induced mouse ear edema at 1 umol/ear administered to right ear relative to untreated control. It counts as functional. The method in brief:
as §1

With `CCCCCCCCCCCC(=O)O[C@H]1[C@@H](O[C@]2(CO)O[C@H](CO)[C@@H](O)[C@@H]2O)O[C@H](CO)[C@@H](O)[C@@H]1OC(=O)C(C)C`, in experiment [1], the IC50 is 0.24 µmol/ear.

With `CCCCCCCCCCCC(=O)O[C@H]1[C@@H](O[C@]2(COC(C)=O)O[C@H](CO)[C@@H](O)[C@@H]2OC(=O)C(C)C)O[C@H](CO)[C@@H](O)[C@@H]1OC(=O)C(C)C`, the IC50 in experiment [1] turned out to be 0.26 µmol/ear.

For the compound `CC(=O)O[C@H](C[C@H]1C(C)=CC[C@H]2C(C)(C)CCC[C@]12C)/C(C)=C/CO`, the “inhibition (INH)” value in experiment [2] came out at 25.4%.

Turning to `CC1=CC[C@H]2C(C)(C)CCC[C@]2(C)[C@H]1C[C@@H](O)/C(C)=C/CO` [PHYSACOZTOMATIN], the “inhibition (INH)” value in experiment [2] is recorded as 65.8%. The IC50 in experiment [1] came out at 0.49 µmol/ear.

On to `C=C1[C@H](OC(C)=O)C[C@H]2C(C)(C)CCC[C@]2(C)[C@H]1C[C@@H](OC(C)=O)/C(C)=C/COC(C)=O`, for which the “inhibition (INH)” value in experiment [2] came out at 29.4%.

For the compound `CCCCCCCCCCCC(=O)O[C@H]1[C@@H](O[C@]2(CO)O[C@H](CO)[C@@H](O)[C@@H]2OC(=O)C(C)C)O[C@H](CO)[C@@H](O)[C@@H]1OC(=O)C(C)C`, the IC50 in experiment [1] was found to be 0.35 µmol/ear.

For `CCCCCCCCCCCC(=O)O[C@H]1[C@@H](O[C@]2(COC(C)=O)O[C@H](CO)[C@@H](O)[C@@H]2O)O[C@H](CO)[C@@H](O)[C@@H]1OC(=O)C(C)C`, the IC50 in experiment [1] worked out at 0.34 µmol/ear.

`C=C1[C@H](O)C[C@H]2C(C)(C)CCC[C@]2(C)[C@H]1C[C@@H](O)/C(C)=C/CO` [PHYSORDIN]: in experiment [2], the “inhibition (INH)” value came to 64.3%. Moreover, the IC50 in experiment [1] worked out at 0.63 µmol/ear.
